Test results published in ChEMBL document CHEMBL4020816.
pIC50, pKi: −log10 of the molar value.

Key:
[1] = target: T1, Cannabinoid receptor 1 (Homo sapiens, UniProt P21554); test: Displacement of [3H]CP55940 from recombinant human CB1 receptor expressed in beta-galactosidase expressing CHOK1 cell membranes after 60 mins by scintillation spectrometry; settings: for pKi: read-out: Ki; for Ki: read-out: pKi (converted)
[2] = target: T1, Cannabinoid receptor 1; test: Displacement of [3H]CP55940 from recombinant human CB1 receptor expressed in beta-galactosidase expressing CHOK1 cell membranes assessed as kinetic rate index by measuring ratio of radioligand binding at 30 mins to 240 mins by scintillation spectrometry
[3] = target: T1, Cannabinoid receptor 1; test: Antagonist activity at recombinant human CB1 receptor expressed in HEK293 cell membranes assessed as inhibition of CP55940-induced [35S]GTPgammaS binding preincubated for 1 hr followed by CP55940 addition and subsequent incubation with [35S]GTPgammaS measured after 30 mins by scintillation spectrometry; type: functional; settings: for pIC50: read-out: IC50
Outline: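 Antagonism was measured by [35S]GTPγS binding at 30 °C on membranes of HEK-293 cells stably expressing recombinant human CB1.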

T1 sequence (P21554 whole entry): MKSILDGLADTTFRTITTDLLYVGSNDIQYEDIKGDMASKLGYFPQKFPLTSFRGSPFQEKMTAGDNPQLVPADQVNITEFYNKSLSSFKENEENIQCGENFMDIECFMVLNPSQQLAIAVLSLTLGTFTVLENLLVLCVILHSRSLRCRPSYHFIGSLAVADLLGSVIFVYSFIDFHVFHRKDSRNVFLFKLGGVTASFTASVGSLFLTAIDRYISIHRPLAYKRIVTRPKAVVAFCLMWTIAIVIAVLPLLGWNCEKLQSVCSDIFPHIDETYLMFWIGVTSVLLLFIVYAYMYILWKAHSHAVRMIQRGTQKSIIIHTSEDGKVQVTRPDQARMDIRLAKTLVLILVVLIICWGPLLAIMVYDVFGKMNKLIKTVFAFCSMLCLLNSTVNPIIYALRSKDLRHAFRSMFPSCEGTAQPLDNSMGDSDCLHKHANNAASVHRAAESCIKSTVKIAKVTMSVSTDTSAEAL

Compound | pKi [1] | Ratio [2] | pIC50 [3] | Ki [1] [nM] | IC50 ([3]; read-out: pIC50 (converted)) [nM]
Cc1c(C(=O)NN2CCCCC2)nc(-c2ccc(Cl)cc2Cl)n1-c1ccc(OCCC(F)(F)F)cc1 | 8.90 | 0.9 | 8.25 | – | –
Cc1c(C(=O)NN2CCCCC2)nc(-c2ccc(Cl)cc2Cl)n1-c1ccc(OS(=O)(=O)CCC(F)(F)F)cc1 | 9.96 | 1.02 | 8.96 | – | –
Cc1c(C(=O)NN2CCCCC2)nc(-c2ccc(Cl)cc2Cl)n1-c1ccc(OS(=O)(=O)CCCF)cc1 | 9.49 | 0.88 | 8.51 | – | –
Cc1c(C(=O)Nc2ccc(OC(F)(F)F)cc2)nc(-c2ccc(Cl)cc2Cl)n1-c1ccc(OS(=O)(=O)CCC(F)(F)F)cc1 | 9.66 | 1.29 | 9.18 | 0.501 | –
Cc1c(C(=O)NN2CCCCC2)nc(-c2ccc(Cl)cc2Cl)n1-c1ccc(OCCCF)cc1 | 9.47 | 1.09 | 8.22 | 0.1 | –
Cc1c(C(=O)NN2CCCCC2)nc(-c2ccc(Cl)cc2Cl)n1-c1ccc(OS(=O)(=O)CCCC(F)(F)F)cc1 | 10.21 | 0.93 | 8.92 | – | –
Cc1c(C(=O)N[C@@H]2CCCC[C@H]2O)nc(-c2ccc(Cl)cc2Cl)n1-c1ccc(OS(=O)(=O)CCC(F)(F)F)cc1 | 9.52 | 0.74 | 8.77 | – | –
Cc1c(C(=O)NN2CCCCC2)nc(-c2ccc(Cl)cc2Cl)n1-c1ccc(OCCCC(F)(F)F)cc1 | 9.49 | 0.8 | 8.92 | – | –
Cc1c(C(=O)N[C@H]2CCCC[C@H]2N)nc(-c2ccc(Cl)cc2Cl)n1-c1ccc(OS(=O)(=O)CCC(F)(F)F)cc1 (racemic) | 9.28 | 0.79 | 8.15 | – | –
Cc1c(C(=O)N[C@@H]2CCCC[C@@H]2N(C)C)nc(-c2ccc(Cl)cc2Cl)n1-c1ccc(OS(=O)(=O)CCC(F)(F)F)cc1 (racemic) | – | 0.74 | – | – | –
Cc1c(C(=O)Nc2ccc(C(F)(F)F)nc2)nc(-c2ccc(Cl)cc2Cl)n1-c1ccc(OS(=O)(=O)CCC(F)(F)F)cc1 | 9.51 | 1.12 | 8.66 | – | –
CCCCS(=O)(=O)Oc1ccc(-n2c(-c3ccc(Cl)cc3Cl)nc(C(=O)NN3CCCCC3)c2C)cc1 | 9.74 | 0.77 | 8.89 | – | –
Cc1c(C(=O)Nc2ccc(F)nc2)nc(-c2ccc(Cl)cc2Cl)n1-c1ccc(OS(=O)(=O)CCC(F)(F)F)cc1 | 9.89 | 0.7 | – | – | 1.26
Cc1c(C(=O)NN2CCCC(O)C2)nc(-c2ccc(Cl)cc2Cl)n1-c1ccc(OS(=O)(=O)CCC(F)(F)F)cc1 (racemic) | 9.57 | 0.71 | 8.57 | – | –
Cc1c(C(=O)Nc2ccc(C(F)(F)F)cn2)nc(-c2ccc(Cl)cc2Cl)n1-c1ccc(OS(=O)(=O)CCC(F)(F)F)cc1 | 9.72 | 1.39 | 9.21 | – | –
Cc1c(C(=O)NC2CCC(O)CC2)nc(-c2ccc(Cl)cc2Cl)n1-c1ccc(OS(=O)(=O)CCC(F)(F)F)cc1 (mixture of isomers) | 9.43 | 0.88 | 8.42 | – | –
Cc1c(C(=O)NN2CCCCC2)nc(-c2ccc(Cl)cc2Cl)n1-c1ccc(OS(=O)(=O)CCC(C)(C)C)cc1 | 9.22 | 0.73 | 8.62 | – | –
Cc1c(C(=O)NN2CCCCC2)nc(-c2ccc(Cl)cc2Cl)n1-c1ccc(OS(=O)(=O)CCC(C)C)cc1 | 9.70 | 1.02 | 8.89 | – | –
Cc1c(C(=O)N[C@@H]2CCCC[C@@H]2O)nc(-c2ccc(Cl)cc2Cl)n1-c1ccc(OS(=O)(=O)CCC(F)(F)F)cc1 | 10.57 | 1.06 | 8.74 | 0.01 | –
Cc1c(C(=O)N[C@H]2CCC[C@H](O)C2)nc(-c2ccc(Cl)cc2Cl)n1-c1ccc(OS(=O)(=O)CCC(F)(F)F)cc1 (racemic) | 10.00 | 0.89 | 8.96 | – | –
CCCS(=O)(=O)Oc1ccc(-n2c(-c3ccc(Cl)cc3Cl)nc(C(=O)NN3CCCCC3)c2C)cc1 | 9.55 | 0.59 | 8.74 | – | –
Cc1ccc(NC(=O)c2nc(-c3ccc(Cl)cc3Cl)n(-c3ccc(OS(=O)(=O)CCC(F)(F)F)cc3)c2C)nc1 | 9.85 | 0.92 | 8.77 | – | –
